According to article PMC12371875 (Journal of Agricultural and Food Chemistry, 2025):
In brackets after ≈: the same amount, converted by molar mass.

Legend:
[1] = test system: rat intestinal maltase; experiment: Kinetic study of α-glucosidase inhibition; format: biochemical
In short: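 Rat intestinal α-glucosidase with test compound in phosphate buffer pH 6.9. Maltose was varied over 2–10 mM, with and without inhibitor, and the mixture was incubated at 37 °C for 10 min. […] Inhibition type came from Lineweaver–Burk plots. Ki and Ki′ came from secondary plots of slopes and intercepts versus inhibitor concentration.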

[2] = target: rat intestinal sucrase (Rattus norvegicus, UniProt P23739); experiment: Kinetic study of α-glucosidase inhibition; format: biochemical
rat intestinal sucrase, sequence (P23739 whole entry): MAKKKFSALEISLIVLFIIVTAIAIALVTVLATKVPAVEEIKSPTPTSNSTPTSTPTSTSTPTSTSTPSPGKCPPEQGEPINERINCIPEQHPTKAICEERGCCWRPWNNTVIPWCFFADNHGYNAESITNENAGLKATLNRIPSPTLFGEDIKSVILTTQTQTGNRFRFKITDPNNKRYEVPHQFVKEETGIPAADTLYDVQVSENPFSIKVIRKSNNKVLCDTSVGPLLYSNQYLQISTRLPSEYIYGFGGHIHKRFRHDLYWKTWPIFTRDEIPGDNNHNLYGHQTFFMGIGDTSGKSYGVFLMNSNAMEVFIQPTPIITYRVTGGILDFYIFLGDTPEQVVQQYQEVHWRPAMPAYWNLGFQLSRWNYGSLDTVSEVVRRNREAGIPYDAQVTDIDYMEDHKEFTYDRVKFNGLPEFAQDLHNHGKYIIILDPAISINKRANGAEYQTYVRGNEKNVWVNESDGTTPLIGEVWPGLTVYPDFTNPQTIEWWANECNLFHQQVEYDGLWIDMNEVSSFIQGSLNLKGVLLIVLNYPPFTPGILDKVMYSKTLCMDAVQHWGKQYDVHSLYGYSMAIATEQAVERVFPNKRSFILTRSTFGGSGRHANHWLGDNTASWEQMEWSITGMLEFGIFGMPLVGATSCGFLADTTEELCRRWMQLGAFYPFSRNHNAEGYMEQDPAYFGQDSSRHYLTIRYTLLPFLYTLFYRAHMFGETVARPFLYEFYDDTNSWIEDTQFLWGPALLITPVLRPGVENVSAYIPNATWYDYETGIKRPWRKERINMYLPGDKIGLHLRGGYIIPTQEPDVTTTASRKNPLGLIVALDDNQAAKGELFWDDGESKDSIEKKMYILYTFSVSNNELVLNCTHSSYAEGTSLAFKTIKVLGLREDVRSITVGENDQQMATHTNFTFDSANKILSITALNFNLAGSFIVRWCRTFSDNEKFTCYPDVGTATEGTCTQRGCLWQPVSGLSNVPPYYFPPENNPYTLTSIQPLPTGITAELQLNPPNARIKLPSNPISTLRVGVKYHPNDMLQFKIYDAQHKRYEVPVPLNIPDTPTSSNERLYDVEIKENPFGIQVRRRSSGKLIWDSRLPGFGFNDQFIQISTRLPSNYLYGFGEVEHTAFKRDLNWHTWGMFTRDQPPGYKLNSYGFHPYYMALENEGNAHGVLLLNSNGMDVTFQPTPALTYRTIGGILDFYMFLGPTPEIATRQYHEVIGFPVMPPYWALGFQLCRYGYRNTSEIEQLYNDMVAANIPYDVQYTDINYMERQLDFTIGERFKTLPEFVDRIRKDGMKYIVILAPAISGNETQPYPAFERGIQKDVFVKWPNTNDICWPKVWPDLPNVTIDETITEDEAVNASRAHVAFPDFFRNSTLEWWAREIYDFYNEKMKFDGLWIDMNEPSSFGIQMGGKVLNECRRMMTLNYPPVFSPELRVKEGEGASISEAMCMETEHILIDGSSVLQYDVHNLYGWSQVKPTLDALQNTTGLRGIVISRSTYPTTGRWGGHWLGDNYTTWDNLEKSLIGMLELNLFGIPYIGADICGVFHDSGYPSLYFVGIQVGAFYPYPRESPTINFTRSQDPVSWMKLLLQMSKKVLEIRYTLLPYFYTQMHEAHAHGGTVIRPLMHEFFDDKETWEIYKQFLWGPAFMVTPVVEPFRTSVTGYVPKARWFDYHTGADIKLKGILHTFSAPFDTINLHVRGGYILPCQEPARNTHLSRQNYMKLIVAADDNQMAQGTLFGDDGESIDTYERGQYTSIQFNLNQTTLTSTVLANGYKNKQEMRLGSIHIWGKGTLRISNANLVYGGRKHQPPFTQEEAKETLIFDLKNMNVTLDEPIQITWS
In short: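 Test compound in phosphate buffer pH 6.9 with rat intestinal α-glucosidase. Sucrose was varied over 20–100 mM, with and without inhibitor, and incubated at 37 °C for 40 min. […] Lineweaver–Burk plots gave the inhibition type. Secondary plots of slopes and intercepts against inhibitor concentration gave Ki and Ki′.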

[3] = target: yeast α-glucosidase; conditions: ref Suttithumsatid and co-workers, 2022; cited from earlier work
[4] = dissociation constant of ESI complex, secondary plots

Compound	Inhibition type, maltase ([1]; Lineweaver–Burk plots, maltose 2–10 mM)	Ki′, maltase [1, 4] [µM]	Inhibition type, sucrase ([2]; Lineweaver–Burk plots, sucrose 20–100 mM)	Ki′, sucrase [2, 4] [µM]	IC50, yeast α-glucosidase inhibition [3] [µg/mL]
CCCCCc1cc(O)c2c(c1)OC(C)(C)c1ccc(C)cc1-2 [Compound 15, cannabinol]	Uncompetitive	196.4	Uncompetitive	434.8	
C=C(C)[C@@H]1CCC(C)=C[C@H]1c1c(O)cc(CCCCC)cc1O [CBD]					5.5 (≈ 17.5 µM)
